Measured values from article PMC6980386 (Traffic (Copenhagen, Denmark), 2019).

Legend:
FL huCD4 L14A = FL huCD4 L14A (Homo sapiens, UniProt P01730, L14A); experiment: CADA down-modulation of cellular huCD4; assay type: cell-based
Method in brief: (§1)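 HEK293T cells, seeded overnight in DMEM with 10% serum, 1 mM sodium pyruvate and 0.075% NaHCO₃, were lipofected with full-length human CD4 (WT or mutant). Test compound in DMSO was added 6 h post-transfection as 1:5 serial dilutions (50–0.016 μM) for 48 h. Surface CD4 was stained with FITC/APC anti-CD4 (SK3) and read by flow cytometry. IC50 is 50% of the untreated signal, from four-parameter fits of ≥3 replicate experiments. FC is mutant/WT mean IC50.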

FL huCD4 R8A = FL huCD4 R8A (Homo sapiens, UniProt P01730, R8A); experiment: CADA down-modulation of cellular huCD4; assay type: cell-based; settings: read-out: Cellular huCD4 IC50 (μM) Mean, HEK293T, CADA 48h
Method in brief: as §1

huCD4_1–32-YFP P20A = huCD4_1–32-YFP P20A (Homo sapiens, UniProt P01730, P20A); experiment: CADA inhibition of huCD4_1–32-YFP secretion; assay type: cell-based
Method in brief: (§2)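 HEK293T cells were grown in DMEM with 10% FBS and 10 mM HEPES, seeded and left to adhere overnight, then transiently transfected with plasmid by Lipofectamine. Test compound was added 6 h after transfection as a 1:5 serial dilution (50 to 0.016 μM) for 48 h. Secreted YFP in the supernatant was captured on GFP-Trap magnetic beads for 1 h, washed with PBS and measured by flow cytometry. IC50 is the concentration that halves the signal relative to the untreated control, taken from a four-parameter fit of at least three replicate experiments. FC is the mutant mean IC50 divided by the WT mean IC50.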

FL huCD4 V29A = FL huCD4 V29A (Homo sapiens, UniProt P01730, V29A); experiment: CADA down-modulation of cellular huCD4; assay type: cell-based
Method in brief: as §1

FL huCD4 H9A = FL huCD4 H9A (Homo sapiens, UniProt P01730, H9A); experiment: CADA down-modulation of cellular huCD4; assay type: cell-based
Method in brief: as §1

[1] = target: truncated huCD4 D1D2 A17V (Homo sapiens, UniProt P01730, A17V); experiment: Cell-free in vitro translation and translocation; assay type: biochemical; settings: 15 μM CADA
Method in brief: (§3)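 Truncated huCD4 D1D2 (lacking glycosylation sites and membrane anchor) was made by PCR and transcribed with T7. Proteinase K protection ran 30 min on ice and was quenched with PMSF. Products were separated by SDS-PAGE and imaged by phosphor imaging. The SP-cleaved band was normalised to the matching control. Data are from 2–5 independent experiments, compared with WT by Welch t test.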

FL huCD4 L11A = FL huCD4 L11A (Homo sapiens, UniProt P01730, L11A); experiment: CADA down-modulation of cellular huCD4; assay type: cell-based
Method in brief: as §1

FL huCD4 R8E = FL huCD4 R8E (Homo sapiens, UniProt P01730, R8E); experiment: CADA down-modulation of cellular huCD4; assay type: cell-based; settings: HEK293T, 48h
Method in brief: as §1

FL huCD4 L10A;L18A = FL huCD4 L10A;L18A (Homo sapiens, UniProt P01730, L10A/L18A); experiment: CADA down-modulation of cellular huCD4; assay type: cell-based; settings: compared with single Leu-to-Ala mutants
Method in brief: as §1

FL huCD4 L19A = FL huCD4 L19A (Homo sapiens, UniProt P01730, L19A); experiment: CADA down-modulation of cellular huCD4; assay type: cell-based
Method in brief: as §1

FL huCD4 K26A = FL huCD4 K26A (Homo sapiens, UniProt P01730, K26A); experiment: CADA down-modulation of cellular huCD4; assay type: cell-based
Method in brief: as §1

huCD4_1–32-YFP G31A = huCD4_1–32-YFP G31A (Homo sapiens, UniProt P01730, G31A); experiment: CADA inhibition of huCD4_1–32-YFP secretion; assay type: cell-based
Method in brief: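 HEK293T cells were lipofected with human CD4 residues 1–32 fused to the N-terminus of YFP (secreted, no membrane anchor). Test compound was added 6 h post-transfection as 1:5 serial dilutions (50–0.016 μM) for 48 h. Supernatant was captured on GFP-Trap magnetic beads for 1 h, washed in PBS, and YFP was read by flow cytometry. IC50 is 50% of the untreated control, from four-parameter fits of ≥3 replicate experiments. FC is mutant/WT mean IC50.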

FL huCD4 T23A = FL huCD4 T23A (Homo sapiens, UniProt P01730, T23A); experiment: CADA down-modulation of cellular huCD4; assay type: cell-based
Method in brief: as §1

huCD4_1–32-YFP L30A = huCD4_1–32-YFP L30A (Homo sapiens, UniProt P01730, L30A); experiment: CADA inhibition of huCD4_1–32-YFP secretion; assay type: cell-based
Method in brief: as §2

huCD4_1–32-YFP V5A = huCD4_1–32-YFP V5A (Homo sapiens, UniProt P01730, V5A); experiment: CADA inhibition of huCD4_1–32-YFP secretion; assay type: cell-based
Method in brief: as §2

FL huCD4 P20G = FL huCD4 P20G (Homo sapiens, UniProt P01730, P20G); experiment: CADA down-modulation of cellular huCD4; assay type: cell-based; settings: HEK293T, 48h
Method in brief: as §1

[2] = target: truncated huCD4 D1D2 P20A (Homo sapiens, UniProt P01730, P20A); experiment: Cell-free in vitro translation and translocation; assay type: biochemical
Method in brief: as §3

huCD4_1–32-YFP P6A = huCD4_1–32-YFP P6A (Homo sapiens, UniProt P01730, P6A); experiment: CADA inhibition of huCD4_1–32-YFP secretion; assay type: cell-based
Method in brief: as §2

FL huCD4 V5A = FL huCD4 V5A (Homo sapiens, UniProt P01730, V5A); experiment: CADA down-modulation of cellular huCD4; assay type: cell-based
Method in brief: as §1

FL huCD4 R3A = FL huCD4 R3A (Homo sapiens, UniProt P01730, R3A); experiment: CADA down-modulation of cellular huCD4; assay type: cell-based
Method in brief: as §1

huCD4_1–32-YFP V28A = huCD4_1–32-YFP V28A (Homo sapiens, UniProt P01730, V28A); experiment: CADA inhibition of huCD4_1–32-YFP secretion; assay type: cell-based
Method in brief: as §2

truncated huCD4 D1D2 WT = truncated huCD4 D1D2 WT (Homo sapiens, UniProt P01730); experiment: Cell-free in vitro translation and translocation; assay type: biochemical
Method in brief: as §3

[3] = + less, − more sensitive to CADA
[4] = read-out: Cellular huCD4 IC50 (μM) Mean, HEK293T, CADA 48h
[5] = read-out: Secreted YFP IC50 (μM) Mean, HEK293T, CADA 48h

Which results are given for `C=C1CN(S(=O)(=O)c2ccc(C)cc2)CCCN(Cc2ccccc2)CCCN(S(=O)(=O)c2ccc(C)cc2)C1` [CADA, Cyclotriazadisulfonamide]?
Cellular huCD4 FC (fold change of mean IC50 relative to WT) (FL huCD4 L14A; [3]): −1.2; IC50 (FL huCD4 L14A; [4]): 0.46 µM; IC50 (FL huCD4 R8A): 4.2 µM; Secreted YFP FC (fold change of mean IC50 relative to WT) (huCD4_1–32-YFP P20A; [3]): >+39; IC50 (huCD4_1–32-YFP P20A; [5]): > 50 µM; Cellular huCD4 FC (fold change of mean IC50 relative to WT) (FL huCD4 V29A; [3]): +1.2; IC50 (FL huCD4 V29A; [4]): 0.63 µM; Cellular huCD4 FC (fold change of mean IC50 relative to WT) (FL huCD4 H9A; [3]): +1.1; IC50 (FL huCD4 H9A; [4]): 0.62 µM; inhibitory effect of CADA on protein translocation compared to WT [1]: significantly reduced; Cellular huCD4 FC (fold change of mean IC50 relative to WT) (FL huCD4 L11A; [3]): −4.5; IC50 (FL huCD4 L11A; [4]): 0.12 µM; sensitivity to CADA (FL huCD4 R8E): reduced sensitivity to CADA; sensitivity to CADA (FL huCD4 L10A;L18A): further enhanced the effect; Cellular huCD4 FC (fold change of mean IC50 relative to WT) (FL huCD4 L19A; [3]): +1.9; IC50 (FL huCD4 L19A; [4]): 1.04 µM; Cellular huCD4 FC (fold change of mean IC50 relative to WT) (FL huCD4 K26A; [3]): +2.7; IC50 (FL huCD4 K26A; [4]): 1.44 µM; Secreted YFP FC (fold change of mean IC50 relative to WT) (huCD4_1–32-YFP G31A; [3]): +2.0; IC50 (huCD4_1–32-YFP G31A; [5]): 2.56 µM; Cellular huCD4 FC (fold change of mean IC50 relative to WT) (FL huCD4 T23A; [3]): +1.6; IC50 (FL huCD4 T23A; [4]): 0.87 µM; Secreted YFP FC (fold change of mean IC50 relative to WT) (huCD4_1–32-YFP L30A; [3]): −1.2; IC50 (huCD4_1–32-YFP L30A; [5]): 1.08 µM; Secreted YFP FC (fold change of mean IC50 relative to WT) (huCD4_1–32-YFP V5A; [3]): −3.8; IC50 (huCD4_1–32-YFP V5A; [5]): 0.33 µM; sensitivity to CADA (FL huCD4 P20G): fully restored CADA sensitivity; inhibitory effect of CADA on protein translocation compared to WT ([2]; 15 μM CADA): significantly reduced; effect of CADA on co-translational translocation ([2]; increasing doses of CADA): still responded to CADA, although to a lesser extent as compared to WT huCD4; Secreted YFP FC (fold change of mean IC50 relative to WT) (huCD4_1–32-YFP P6A; [3]): −2.3; IC50 (huCD4_1–32-YFP P6A; [5]): 0.55 µM; Cellular huCD4 FC (fold change of mean IC50 relative to WT) (FL huCD4 V5A; [3]): −1.9; IC50 (FL huCD4 V5A; [4]): 0.29 µM; Cellular huCD4 FC (fold change of mean IC50 relative to WT) (FL huCD4 R3A; [3]): −1.1; IC50 (FL huCD4 R3A; [4]): 0.47 µM; Secreted YFP FC (fold change of mean IC50 relative to WT) (huCD4_1–32-YFP V28A; [3]): −1.8; IC50 (huCD4_1–32-YFP V28A; [5]): 0.72 µM; inhibition of translocation by CADA (truncated huCD4 D1D2 WT; 15 μM CADA vs DMSO, rabbit reticulocyte lysate, ovine microsomes): 75%; effect of CADA on co-translational translocation (truncated huCD4 D1D2 WT; increasing doses of CADA): dose-dependently prevented by CADA
